ChEMBL document CHEMBL1140253, “Synthesis of functionalized acetophenones as protein tyrosine phosphatase 1B inhibitors” (Bioorg Med Chem Lett, 2005)

How the values were obtained:
[1] = target: T1, Tyrosine-protein phosphatase non-receptor type 1 (Mus musculus) (UniProt P35821); test: (§1) In vitro inhibitory activity against PTP1B at 100 uM 10 min incubation
T1 sequence (whole entry): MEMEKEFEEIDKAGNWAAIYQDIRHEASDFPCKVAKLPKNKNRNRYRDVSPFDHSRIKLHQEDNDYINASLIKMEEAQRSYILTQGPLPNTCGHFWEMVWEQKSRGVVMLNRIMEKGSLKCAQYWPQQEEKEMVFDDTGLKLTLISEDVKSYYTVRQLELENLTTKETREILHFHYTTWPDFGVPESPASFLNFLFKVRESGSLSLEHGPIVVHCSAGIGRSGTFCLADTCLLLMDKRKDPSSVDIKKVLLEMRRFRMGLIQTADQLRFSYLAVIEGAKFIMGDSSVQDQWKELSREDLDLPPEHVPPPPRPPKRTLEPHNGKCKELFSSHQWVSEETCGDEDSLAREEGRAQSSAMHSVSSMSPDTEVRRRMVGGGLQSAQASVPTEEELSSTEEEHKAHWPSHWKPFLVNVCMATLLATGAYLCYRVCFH
Procedure, shortened: (§2)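 p-Nitrophenylphosphate (10 mM) as substrate in 50 mM HEPES buffer, pH 7, with 1 mM EDTA and DTT. Compounds tested at 100 µM, with sodium vanadate as reference control. Result given as percent inhibition of phosphatase activity, mean of three independent experiments.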

[2] = target: Tyrosine-protein phosphatase non-receptor type 1 (Mus musculus) (UniProt P35821); test: as §1; procedure, shortened: as §2; remark: listed apart in the source

Row | Molecule | inhibition [1] | inhibition [2]
1 | CC(=O)c1ccc(OCC#N)cc1O | 22.4% | –
2 | CC(=O)c1ccc2occc2c1OC(=O)c1ccc(Cl)c(Cl)c1 | 54.1% | –
3 | O=C(/C=C(\O)c1ccc(OCCc2ccccc2)cc1O)c1ccc(F)cc1 | No inhibition | –
4 | N#CCOc1ccc(/C(O)=C/C(=O)c2ccc(F)cc2)c(O)c1 | No inhibition | –
5 | COc1ccc(C(=O)Oc2cc3occc3cc2C(C)=O)cc1 | 13.5% | –
6 | CC(=O)c1ccc(OCC#N)cc1OC(=O)c1ccccc1 | 12.8% | –
7 | CC(=O)c1ccc2occc2c1O | No inhibition | –
8 | N#CCOc1ccc(/C(O)=C/C(=O)c2ccccc2)c(O)c1 | No inhibition | –
9 | C=CCOc1ccc(C(C)=O)c(O)c1 | No inhibition | –
10 | CC(=O)c1ccc(OCC2CO2)cc1O (stereo not drawn) | 22.4% | –
11 | COc1cccc(C(=O)Oc2cc3occc3cc2C(C)=O)c1 | 8.1% | –
12 | CC(=O)c1ccc(OCCO)cc1O | No inhibition | –
13 | CC(=O)c1ccc(OCC#N)cc1OC(=O)c1ccc(F)cc1 | No inhibition | –
14 | CC(=O)c1cc2ccoc2cc1OC(=O)c1ccc2c(c1)OCO2 | 34% | –
15 | CC(=O)c1ccc(OCCc2ccccc2)cc1OC(=O)c1ccc(F)cc1 | No inhibition | –
16 | SODIUM ORTHOVANAD | – | 56.2%
17 | CC(=O)c1cc2ccoc2cc1O | 19.1% | –
18 | CC(=O)c1ccc2occc2c1OC(=O)c1ccccc1 | 43.2% | –
19 | O=C(/C=C(\O)c1ccc2occc2c1O)c1ccc(C(F)(F)F)cc1 | No inhibition | –
20 | CC(=O)c1ccc2occc2c1OC(=O)c1ccc(C(F)(F)F)cc1 | 32.4% | –
21 | CC(=O)c1ccc(OCCc2ccccc2)cc1O | 38.6% | –
22 | COc1ccc(C(=O)Oc2cc3occc3cc2C(C)=O)cc1OC | No inhibition | –
23 | CC(=O)c1cc2ccoc2cc1OC(=O)c1ccccc1 | No inhibition | –
